Measured values from ChEMBL document CHEMBL1145255, “Synthesis and antifungal activity of 5-arylamino-4,7-dioxobenzo[b]thiophenes” (2005).
Converted amounts (≈) assume the structure as drawn.

Experiments:
Format in all cases: functional
Pichia kudriavzevii = assay: In vitro minimum inhibitory concentration against Candida krusei Berkout KCCM 11655 strain at 37 degree C after 1 day of treatment; details: KCCM 11655, 24 h
Method in brief: (§1)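 Two-fold broth dilution MIC in modified Sabouraud dextrose broth, inoculum about 1 × 10⁵ cells/mL, incubated at 37 °C. MIC was read after 1 day for the Candida species and after 2 days for A. niger.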

Aspergillus niger = assay: In vitro minimum inhibitory concentration against Aspergillus niger KCTC 1231 strain at 37 degree C after 2 day of treatment; details: KCTC 1231, 48 h; method in brief: as §1
Candida albicans = assay: In vitro minimum inhibitory concentration against Candida albicans Berkout KCCM 50235 strain at 37 degree C after 1 day of treatment; details: KCCM 50235, 24 h; method in brief: as §1
Candida tropicalis = assay: In vitro minimum inhibitory concentration against Candida tropicalis Berkout KCCM 50662 strain at 37 degree C after 1 day of treatment; details: KCCM 50662, 24 h; method in brief: as §1

Row | Compound | MIC (Pichia kudriavzevii) | MIC (Aspergillus niger) | MIC (Candida albicans) | MIC (Candida tropicalis)
1 | O=C1C(Nc2ccc(C(F)(F)F)cc2)=C(Cl)C(=O)c2sc(CO)cc21 | 3.2 µg/mL (≈ 8.25 µM) | 50 µg/mL (≈ 129 µM) | 50 µg/mL (≈ 129 µM) | 0.4 µg/mL (≈ 1.03 µM)
2 | COC(=O)c1cc2c(s1)C(=O)C(Cl)=C(Nc1ccc(C(F)(F)F)cc1)C2=O | 25 µg/mL (≈ 60.1 µM) | 50 µg/mL (≈ 120 µM) | 12.5 µg/mL (≈ 30.1 µM) | 1.6 µg/mL (≈ 3.85 µM)
3 | COC(=O)c1cc2c(s1)C(=O)C(Cl)=C(Nc1ccc(Br)cc1)C2=O | 25 µg/mL (≈ 58.6 µM) | 25 µg/mL (≈ 58.6 µM) | 0.8 µg/mL (≈ 1.87 µM) | 3.2 µg/mL (≈ 7.5 µM)
4 | COC(=O)c1cc2c(s1)C(=O)C=C(Nc1ccc(C)cc1)C2=O | 6.3 µg/mL (≈ 19.2 µM) | 50 µg/mL (≈ 153 µM) | 50 µg/mL (≈ 153 µM) | 3.2 µg/mL (≈ 9.78 µM)
5 | O=C1C(Nc2ccccc2)=CC(=O)c2sc(CO)cc21 | 6.3 µg/mL (≈ 22.1 µM) | 0.8 µg/mL (≈ 2.8 µM) | 50 µg/mL (≈ 175 µM) | 0.8 µg/mL (≈ 2.8 µM)
6 | O=C1C(Nc2ccccc2)=C(Cl)C(=O)c2sc(CO)cc21 | 1.6 µg/mL (≈ 5 µM) | 12.5 µg/mL (≈ 39.1 µM) | 6.3 µg/mL (≈ 19.7 µM) | 3.2 µg/mL (≈ 10 µM)
7 | Cc1ccc(NC2=CC(=O)c3sc(CO)cc3C2=O)cc1 | 25 µg/mL (≈ 83.5 µM) | 3.2 µg/mL (≈ 10.7 µM) | > 50 µg/mL | 25 µg/mL (≈ 83.5 µM)
8 | O=C1C(Nc2ccc(I)cc2)=CC(=O)c2sc(CO)cc21 | 25 µg/mL (≈ 60.8 µM) | 3.2 µg/mL (≈ 7.78 µM) | 50 µg/mL (≈ 122 µM) | 1.6 µg/mL (≈ 3.89 µM)
9 | O=C1C(Nc2ccc(F)cc2)=CC(=O)c2sc(CO)cc21 | > 25 µg/mL | 25 µg/mL (≈ 82.4 µM) | 50 µg/mL (≈ 165 µM) | 12.5 µg/mL (≈ 41.2 µM)
10 | COC(=O)c1cc2c(s1)C(=O)C(Cl)=C(Nc1ccc(Cl)cc1)C2=O | 25 µg/mL (≈ 65.4 µM) | 25 µg/mL (≈ 65.4 µM) | 12.5 µg/mL (≈ 32.7 µM) | 6.3 µg/mL (≈ 16.5 µM)
11 | COC(=O)c1cc2c(s1)C(=O)C=C(Nc1ccccc1)C2=O | 12.5 µg/mL (≈ 39.9 µM) | 50 µg/mL (≈ 160 µM) | 50 µg/mL (≈ 160 µM) | 6.3 µg/mL (≈ 20.1 µM)
12 | O=C1C(Nc2ccc(C(F)(F)F)cc2)=CC(=O)c2sc(CO)cc21 | 12.5 µg/mL (≈ 35.4 µM) | 0.8 µg/mL (≈ 2.26 µM) | 0.8 µg/mL (≈ 2.26 µM) | 0.8 µg/mL (≈ 2.26 µM)
13 | COC(=O)c1cc2c(s1)C(=O)C=C(Nc1ccc(F)cc1)C2=O | 25 µg/mL (≈ 75.5 µM) | > 50 µg/mL | > 50 µg/mL | 25 µg/mL (≈ 75.5 µM)
14 | O=C1C=CC(=O)c2sc(CO)cc21 | 50 µg/mL (≈ 257 µM) | 50 µg/mL (≈ 257 µM) | > 50 µg/mL | 25 µg/mL (≈ 129 µM)
15 | COC(=O)c1cc2c(s1)C(=O)C=C(Nc1ccc(I)cc1)C2=O | 6.3 µg/mL (≈ 14.3 µM) | 50 µg/mL (≈ 114 µM) | 50 µg/mL (≈ 114 µM) | 0.2 µg/mL (≈ 0.455 µM)
16 | Cc1ccc(NC2=C(Cl)C(=O)c3sc(CO)cc3C2=O)cc1 | 0.8 µg/mL (≈ 2.4 µM) | 50 µg/mL (≈ 150 µM) | 50 µg/mL (≈ 150 µM) | 1.6 µg/mL (≈ 4.79 µM)
17 | O=C1C(Nc2ccc(F)cc2)=C(Cl)C(=O)c2sc(CO)cc21 | 1.6 µg/mL (≈ 4.74 µM) | 50 µg/mL (≈ 148 µM) | 12.5 µg/mL (≈ 37 µM) | 0.4 µg/mL (≈ 1.18 µM)
18 | COc1ccc(NC2=C(Cl)C(=O)c3sc(CO)cc3C2=O)cc1 | 3.2 µg/mL (≈ 9.15 µM) | 50 µg/mL (≈ 143 µM) | 25 µg/mL (≈ 71.5 µM) | 1.6 µg/mL (≈ 4.57 µM)
19 | COC(=O)c1cc2c(s1)C(=O)C(Cl)=C(Nc1ccc(I)cc1)C2=O | 25 µg/mL (≈ 52.8 µM) | 3.2 µg/mL (≈ 6.76 µM) | 6.3 µg/mL (≈ 13.3 µM) | 1.6 µg/mL (≈ 3.38 µM)
20 | O=C1C(Nc2ccc(Cl)cc2)=C(Cl)C(=O)c2sc(CO)cc21 | 1.6 µg/mL (≈ 4.52 µM) | > 50 µg/mL | 12.5 µg/mL (≈ 35.3 µM) | 0.4 µg/mL (≈ 1.13 µM)

Row | Compound | MIC (Pichia kudriavzevii) | MIC (Aspergillus niger) | MIC (Candida albicans) | MIC (Candida tropicalis)
21 | O=C1C(Nc2ccc(O)cc2)=C(Cl)C(=O)c2sc(CO)cc21 | > 50 µg/mL | > 50 µg/mL | > 50 µg/mL | 25 µg/mL (≈ 74.5 µM)
22 | COC(=O)c1cc2c(s1)C(=O)C=CC2=O | > 50 µg/mL | > 50 µg/mL | > 50 µg/mL | 25 µg/mL (≈ 113 µM)
23 | COC(=O)c1cc2c(s1)C(=O)C=C(Nc1ccc(Br)cc1)C2=O | 12.5 µg/mL (≈ 31.9 µM) | 50 µg/mL (≈ 127 µM) | 50 µg/mL (≈ 127 µM) | 0.2 µg/mL (≈ 0.51 µM)
24 | COC(=O)c1cc2c(s1)C(=O)C=C(Nc1ccc(Cl)cc1)C2=O | 25 µg/mL (≈ 71.9 µM) | 50 µg/mL (≈ 144 µM) | 50 µg/mL (≈ 144 µM) | 6.3 µg/mL (≈ 18.1 µM)
25 | COC(=O)c1cc2c(s1)C(=O)C(Cl)=C(Nc1ccc(C)cc1)C2=O | 25 µg/mL (≈ 69.1 µM) | 50 µg/mL (≈ 138 µM) | 0.8 µg/mL (≈ 2.21 µM) | 12.5 µg/mL (≈ 34.5 µM)
26 | COC(=O)c1cc2c(s1)C(=O)C=C(Nc1ccc(O)cc1)C2=O | 12.5 µg/mL (≈ 38 µM) | 50 µg/mL (≈ 152 µM) | 50 µg/mL (≈ 152 µM) | 0.4 µg/mL (≈ 1.21 µM)
27 | COC(=O)c1cc2c(s1)C(=O)C(Cl)=C(Nc1ccc(O)cc1)C2=O | 6.3 µg/mL (≈ 17.3 µM) | 50 µg/mL (≈ 137 µM) | 12.5 µg/mL (≈ 34.4 µM) | 0.8 µg/mL (≈ 2.2 µM)
28 | COC(=O)c1cc2c(s1)C(=O)C=C(Nc1ccc(OC)cc1)C2=O | 25 µg/mL (≈ 72.8 µM) | > 50 µg/mL | > 50 µg/mL | 6.3 µg/mL (≈ 18.3 µM)
29 | Nc1nc(=O)[nH]cc1F [FLUCYTOSINE] | 6.3 µg/mL (≈ 48.8 µM) | 12.5 µg/mL (≈ 96.8 µM) | 6.3 µg/mL (≈ 48.8 µM) | 12.5 µg/mL (≈ 96.8 µM)
30 | O=C1C(Nc2ccc(Br)cc2)=C(Cl)C(=O)c2sc(CO)cc21 | 0.8 µg/mL (≈ 2.01 µM) | 50 µg/mL (≈ 125 µM) | 50 µg/mL (≈ 125 µM) | 0.8 µg/mL (≈ 2.01 µM)
31 | O=C1C(Nc2ccc(Cl)cc2)=CC(=O)c2sc(CO)cc21 | > 25 µg/mL | 25 µg/mL (≈ 78.2 µM) | > 50 µg/mL | 12.5 µg/mL (≈ 39.1 µM)
32 | O=C1C(Nc2ccc(I)cc2)=C(Cl)C(=O)c2sc(CO)cc21 | 1.6 µg/mL (≈ 3.59 µM) | 50 µg/mL (≈ 112 µM) | 50 µg/mL (≈ 112 µM) | 1.6 µg/mL (≈ 3.59 µM)
33 | COC(=O)c1cc2c(s1)C(=O)C(Cl)=C(Nc1ccc(F)cc1)C2=O | 25 µg/mL (≈ 68.3 µM) | 12.5 µg/mL (≈ 34.2 µM) | 12.5 µg/mL (≈ 34.2 µM) | 6.3 µg/mL (≈ 17.2 µM)
34 | COC(=O)c1cc2c(s1)C(=O)C=C(Nc1ccc(C(F)(F)F)cc1)C2=O | 1.6 µg/mL (≈ 4.2 µM) | 50 µg/mL (≈ 131 µM) | 50 µg/mL (≈ 131 µM) | 12.5 µg/mL (≈ 32.8 µM)
35 | COc1ccc(NC2=CC(=O)c3sc(CO)cc3C2=O)cc1 | 25 µg/mL (≈ 79.3 µM) | 3.2 µg/mL (≈ 10.1 µM) | 3.2 µg/mL (≈ 10.1 µM) | 0.8 µg/mL (≈ 2.54 µM)
36 | O=C1C(Nc2ccc(Br)cc2)=CC(=O)c2sc(CO)cc21 | 3.2 µg/mL (≈ 8.79 µM) | 3.2 µg/mL (≈ 8.79 µM) | 50 µg/mL (≈ 137 µM) | 12.5 µg/mL (≈ 34.3 µM)
37 | O=C1C(Nc2ccc(O)cc2)=CC(=O)c2sc(CO)cc21 | 12.5 µg/mL (≈ 41.5 µM) | 0.8 µg/mL (≈ 2.65 µM) | 0.8 µg/mL (≈ 2.65 µM) | 0.8 µg/mL (≈ 2.65 µM)
38 | COC(=O)c1cc2c(s1)C(=O)C(Cl)=C(Nc1ccc(OC)cc1)C2=O | 3.2 µg/mL (≈ 8.47 µM) | 50 µg/mL (≈ 132 µM) | 3.2 µg/mL (≈ 8.47 µM) | 6.3 µg/mL (≈ 16.7 µM)
39 | COC(=O)c1cc2c(s1)C(=O)C(Cl)=C(Nc1ccccc1)C2=O | 6.3 µg/mL (≈ 18.1 µM) | 12.5 µg/mL (≈ 35.9 µM) | 0.8 µg/mL (≈ 2.3 µM) | 3.2 µg/mL (≈ 9.2 µM)
